≈ marks a conversion by molar mass, not a printed value.

From ChEMBL document CHEMBL1155144, “Cytoplasmic-membrane anchoring of a class A beta-lactamase and its capacity in manifesting antibiotic resistance” (2007) come the findings set out here.

Common to all, as to type: functional
Test [1] concerns Escherichia coli. In words: Antimicrobial activity against Escherichia coli JM83 harboring pACYC184-ATEM by serial dilution method. In a few lines:
(§1)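 Broth serial dilution in LB medium, microtitre format; inoculum 5 x 10^5 CFU/ml; incubated with antibiotic overnight at 37°C; MIC read after overnight growth.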

Test [2] has as its system Escherichia coli. In words: Antimicrobial activity against Escherichia coli JM83 harboring pACYC184-TEM by serial dilution method. In a few lines: as §1
The subject of test [3] is Escherichia coli. In words: Antimicrobial activity against Escherichia coli JM83 by serial dilution method. In a few lines: as §1

With `CC1(C)S[C@@H]2[C@H](NC(=O)[C@H](N)c3ccccc3)C(=O)N2[C@H]1C(=O)O` [AMPICILLIN], the values for the minimal inhibitory concentration (MIC) with Escherichia coli [1], in the test on Escherichia coli [2] and against Escherichia coli [3] were 4000 µg/mL (≈ 11400 µM), 4000 µg/mL (≈ 11400 µM) and 4 µg/mL (≈ 11.4 µM), respectively.
Consider `CC(C)(O/N=C(\C(=O)N[C@@H]1C(=O)N2C(C(=O)[O-])=C(C[n+]3ccccc3)CS[C@H]12)c1csc(N)n1)C(=O)O` [CEFTAZIDIME], for which the MIC against Escherichia coli [1], in the test on Escherichia coli [2] and against Escherichia coli [3] was 0.3 µg/mL (≈ 0.549 µM) in each case.
On to `O=C(Cc1cccs1)N[C@@H]1C(=O)N2C(C(=O)[O-])=C(C[n+]3ccccc3)CS[C@H]12` [CEPHALORIDINE], for which the MIC with Escherichia coli [1] was 32 µg/mL (≈ 77 µM); against Escherichia coli [2] it was 32 µg/mL (≈ 77 µM); in the test with Escherichia coli [3] it was 2 µg/mL (≈ 4.81 µM).
For the compound `CC(=O)OCC1=C(C(=O)O)N2C(=O)[C@@H](NC(=O)Cc3cccs3)[C@H]2SC1` [CEPHALOTHIN], the minimal inhibitory concentration (MIC) was found to be 64 µg/mL (≈ 161 µM) against Escherichia coli [1], 64 µg/mL (≈ 161 µM) against Escherichia coli [2] and 4 µg/mL (≈ 10.1 µM) against Escherichia coli [3].
As to `Cc1onc(-c2ccccc2)c1C(=O)N[C@@H]1C(=O)N2[C@@H]1SC(C)(C)[C@@H]2C(=O)O` [OXACILLIN], the minimal inhibitory concentration (MIC) amounted to 8000 µg/mL (≈ 19900 µM) in the test with Escherichia coli [1], 64 µg/mL (≈ 159 µM) against Escherichia coli [2] and 2 µg/mL (≈ 4.98 µM) in the test with Escherichia coli [3].

A word on the MIC: it is the lowest concentration that inhibits growth of the organism. A high value points to weaker potency.
